Screens (PubChem BioAssay)
S1P3 ag – agonists of human S1P3 receptor; Q99500; AID 373; S1P3 NFAT-BLA reporter cells, agonism, FRET ratio; relative to 1 µM S1P, basal subtracted; activation, % at 4.5 µM; actives 0.1% (n = 60,000);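 active means activation above the screen-wide mean plus 3 SD, cut at about 4.5% in these data, passing the limit was not always enough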
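Material: Human S1P3 NFAT-BLA reporter CHO cells | Incubation: Overnight plating, 4 h compound 37 °C, 2 h substrate RT | Signal: FRET β-lactamase substrate fluorescence, excitation 405 nm, 460/535 nm emission ratio, background-subtracted | Compound: 4.5 µM final, single dose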
M1 antagonist – antagonists of rat M1 muscarinic receptor | actives 3.4% (n = 64,000) | B-score at 10 µM | P08482 | CHO-M1 cells, Fluo-4 calcium, ACh EC80 antagonist mode; hits give low values;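 active means calcium fluorescence response, raw or row-and-column corrected B-score, differing from the plate sample mean either way at a set confidence level, mostly lower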
Jurkat viability – reduces viability or proliferation of Jurkat cells; Jurkat E6.1 viability, ATP luminescence, 48 h; inhibition, % at 4 µM; actives 1.2% (n = 56,000);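 active means inhibition above the mean inhibition of all tested compounds plus 3 SD, cut at about 28% in these data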
JNK3 inh – blocks human JNK3 kinase activity. actives 0.61% (n = 60,000). inhibition, % at 8 µM. purified JNK3 kinase activity, HTS. P53779; in the data active means inhibition above about 17%;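 further: 0% = DMSO and 100% = reference inhibitor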
Target sequence (P53779 whole entry, looked up): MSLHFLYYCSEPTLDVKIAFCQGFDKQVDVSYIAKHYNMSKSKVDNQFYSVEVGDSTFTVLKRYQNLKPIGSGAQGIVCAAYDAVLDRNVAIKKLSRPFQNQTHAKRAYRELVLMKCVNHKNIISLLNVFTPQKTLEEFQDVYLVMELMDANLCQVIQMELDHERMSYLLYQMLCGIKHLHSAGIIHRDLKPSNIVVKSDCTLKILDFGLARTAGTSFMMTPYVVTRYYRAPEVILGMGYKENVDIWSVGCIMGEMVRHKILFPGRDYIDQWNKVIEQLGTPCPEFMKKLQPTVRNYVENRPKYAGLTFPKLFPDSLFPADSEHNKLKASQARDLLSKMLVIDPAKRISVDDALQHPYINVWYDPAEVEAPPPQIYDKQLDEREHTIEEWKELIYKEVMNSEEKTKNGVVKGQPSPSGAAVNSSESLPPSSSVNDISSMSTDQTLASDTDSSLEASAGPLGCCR
S1P1 ag pot – activates or potentiates agonism at human S1P1 receptor. activation, % at 9.5 µM. P21453. actives 0.57% (n = 56,000). S1P1 CRE-bla cells, forskolin, beta-lactamase FRET, potentiator mode; S1P1 agonist co-added at EC20, 2 nM; 100% = saturating reference agonist, 0% = basal;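 active means activation above a cutoff set at the mean activation of all tested compounds plus 3 SD, cut at about 54% in these data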;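 further: forskolin at 4 µM as EC80 and the EC20 agonist is SEW2871; 100% = SEW2871 at its EC100 plus forskolin at EC80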
M1 agonist – agonists of M1 muscarinic receptor; CHO-M1 cells, Fluo-4 calcium fluorescence, agonist mode; hits give high values; B-score at 10 µM; actives 3% (n = 64,000); AID 626;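 active means fluorescence rise, raw or as B-score row- and column-corrected plate score, outside the 99.7% band of its plate's samples, either direction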
Numbers without * were called inactive; . = no result shown. Hits are enriched below; roughly 7.4% of the tested compounds scored in any of these assays.

SMILES | S1P3 ag | M1 antagonist | Jurkat viability | JNK3 inh | S1P1 ag pot | M1 agonist
Cc1noc(C)c1C(=O)N1CCN(c2ncccn2)CC1 | 0 | -1.1 | 4 | 9 | -15 | 0.34
C/C(=C\C(=O)Nc1nccs1)c1ccccc1 | 0 | 0.17 | 11 | 5 | 21 | 0.79
CC(C)C(=O)NC(C)C(c1cccs1)N1CCOCC1 (stereo not drawn) | -1 | -0.096 | -1 | -3 | 11 | -0.18
O=C(c1ccc(N2CCCCS2(=O)=O)cc1)N1CCN(c2ccc(N3CCOCC3)nn2)CC1 | -1 | 0.048 | 6 | 2 | -15 | 0.82
Cn1cc(C(=O)NCCc2ccccc2)c(=O)c2cc(S(=O)(=O)N3CCOCC3)ccc21 | 0 | 0.22 | -6 | 7 | 0 | 0.15
Cc1ccc(Nc2cc(C)nn2-c2nc(C)cc(=O)[nH]2)cc1 | -2 | -0.0025 | 94* | 5 | -12 | 0.59
COc1ccccc1N1CCN(C(=O)c2c(-c3ccccc3)noc2C)CC1 | -1 | -0.85 | 88* | -1 | 14 | 2.9
Cc1cccc(OCC(=O)Nc2cc(C)c(C)cc2O)c1 | 0 | -0.5 | 1 | 1 | -17 | -0.14
COc1cc(C(Nc2ccccn2)c2ccc3ccc(C)nc3c2O)cc(OC)c1O (stereo not drawn) | -1 | 0.59 | 71* | 0 | 38 | 0.12
COCCCNC(=O)Cn1nc(-c2ccc(C)cc2)ccc1=O | -1 | 0.04 | 10 | -4 | 2 | -0.58
Oc1ccc(Cl)cc1CNc1ccc(Br)cn1 | -2 | -0.8 | 56* | 6 | 11 | -0.55
COc1ccc(C(=O)Nc2cccc(C)c2)cc1 | -2 | 0.72 | 1 | 3 | -16 | 0.59
Cc1ccc(S(=O)(=O)N2CCN(C(=O)CCC(=O)N3CCc4ccccc43)CC2)cc1 | . | -3.3* | . | . | . | 1.1
O=C(C1CC1)N1CCc2cc(Br)cc(S(=O)(=O)NCC3COc4ccccc4O3)c21 (stereo not drawn) | . | 0 | . | . | . | 1.4
CCN1CCc2c(sc(NC(=O)c3ccc(S(=O)(=O)N4CCOCC4)cc3)c2C(N)=O)C1 | 4 | -0.34 | 0 | 5 | -22 | 0.8
C=CCN(C(=O)c1ccccc1)c1ccc(OC)cc1 | -1 | 0.66 | 49* | -1 | . | 0.18
Clc1ccc(OCc2nc(-c3ccncc3)no2)c(Br)c1 | 0 | 0.68 | 10 | -1 | 72* | 0.55
Cn1c(SCC(=O)Nc2ccc(N3CCOCC3)c(Cl)c2)nnc1-c1ccccc1 | -1 | 0.77 | 7 | -3 | 89* | -0.2
COc1ccc(CCn2c(C)cc(C(=O)CSc3nnnn3C)c2C)cc1 | 14* | 1.1 | -5 | -2 | 7 | -0.87
CCOC(=O)CCc1c(C)nc2cc(-c3ccccc3OC)[nH]n2c1=O | 0 | 2.1* | -1 | -1 | -2 | -0.053
O=C(C1CCCN(S(=O)(=O)c2cnc[nH]2)C1)N1CC(=O)N(CCc2ccccc2)C(=O)C1 (stereo not drawn) | 0 | -0.12 | 6 | -6 | -8 | -0.99
COc1ccc(N2CCN(/C(=N\S(=O)(=O)c3ccccc3)Nc3nc(C)cc(C)n3)CC2)cc1 | -1 | 0.55 | -8 | 3 | 8 | 0.25
Cc1ccccc1-c1n[nH]c(=S)o1 | -1 | 0.21 | 2 | 27* | -7 | -0.063
CCOc1ccc(-c2[nH]ncc2-c2ccc(OC)c(OC)c2)c(O)c1 | -1 | 0.043 | 92* | 12 | -26 | 0.5
NS(=O)(=O)c1cc2c(cc1Cl)NC(C1C[C@H]3C=C[C@@H]1C3)NS2(=O)=O (stereo partly drawn) | -3 | -0.056 | . | -5 | 12 | 0.093
SMILES | S1P3 ag | M1 antagonist | Jurkat viability | JNK3 inh | S1P1 ag pot | M1 agonist
O=c1cc(-c2ccccc2)c2c([nH]1)CCCC2 | -1 | 0.51 | 8 | 10 | -3 | 0.81
Cc1ccc(OCCn2cc(/C(N)=N/O)c3ccccc32)cc1C | -1 | 1.3 | 10 | 1 | 68* | -0.02
COc1cccc(N2CCN(C(=O)c3[nH]c(C)c(C(C)=O)c3C)CC2)c1 | -1 | -0.25 | 91* | 5 | 3 | -2.1
CC(=NCc1cccnc1)C1=C(O)c2ccccc2C1=O | -1 | -0.26 | 4 | 37* | -36 | -0.071
COc1cc(CN2CCN(c3cccc(Cl)c3)CC2)cc(OC)c1OC | 0 | -1.3 | 81* | -1 | 11 | -0.23
Cc1[nH]c(=O)[nH]c1C(=O)CCCCC(=O)OCC(=O)Nc1ccccn1 | 0 | -0.024 | 5 | 43* | -8 | 1.2
Cc1cc(C(=O)OCC(=O)NCc2ccco2)c(C)n1-c1ccc(F)cc1 | -1 | 0.4 | 75* | 7 | 8 | -1.2
COc1ccc(-c2nc(-c3ccccc3OC)no2)cc1OC | 0 | -1.3 | 1 | -2 | 83* | 1.4
O=S(=O)(c1cccs1)N1CCN(CC(O)COc2cc(Cl)ccc2Cl)CC1 (stereo not drawn) | -1 | -1.5 | 25 | 7 | 66* | 3
COc1ccc(CCn2c(N)c(C(=O)NCc3ccco3)c3nc4ccccc4nc32)cc1OC | 7.3* | 0.077 | 2 | -6 | -112 | 0.42
Cc1cc(NC(=O)CSc2nc3ccccc3c(=O)n2C2CCCC2)no1 | 0 | 0.5 | 71* | 2 | . | -0.092
O=C(Nc1cccc(-c2cn3cccnc3n2)c1)c1ccco1 | . | 0.041 | . | . | . | 0.82
CCc1c(C(=O)Nc2ccncc2)csc1C | 0 | -0.61 | 26 | 2 | 9 | -0.64
O=C(NCc1cccnc1)c1cccc2c1C(=O)N(C1CCCCC1)C2 | 0 | . | -2 | 26* | -8 | .
CCC1Oc2ccc(C)cc2N(CC(=O)N(Cc2ccc3c(c2)OCO3)CC2CCCO2)C1=O (stereo not drawn) | -1 | -0.39 | 8 | -2 | 19 | 1.1
C=CCn1c(NC(=O)c2ccccc2)c(C#N)c2nc3ccccc3nc21 | 4 | -0.7 | 7 | 0 | -62 | 21*
N#CC(C(=O)c1ccco1)c1ccccn1 (stereo not drawn) | -1 | -0.068 | 10 | 13 | 7 | 0.052
CC1=CC(=C2C(=O)c3ccccc3C2=O)C=C(C)N1C | 0 | 0.17 | -4 | 21* | -17 | 0.54
O=C(CSc1nncs1)NCc1ccc2c(c1)OCO2 | 0 | -0.24 | 0 | -4 | -44 | -0.57
COc1ccc(C)cc1Nc1cc(C)nc2nc(C)nn12 | 0 | -0.92 | 36* | -6 | -37 | -0.15
COc1cccc(-c2cc(N)nn2C(=O)Nc2ccc(Cl)cc2)c1 | -1 | 0.87 | -3 | -6 | -2 | -0.059
COc1ccc(CNC(=O)CN(C(=O)c2cc3sccc3n2C)C2CCCC2)cc1 | -1 | 0.2 | -2 | 3 | 16 | -0.31
CC(C)c1cc(C(F)(F)F)n2nc(C(=O)Nc3ccc4c(c3)OCO4)cc2n1 | 0 | -0.59 | -2 | 4 | 102* | -1.5
Clc1ccc(CSc2nnc(-c3ccncc3)o2)cc1 | 3 | -0.03 | 0 | 9 | 97* | 0.72
COc1ccccc1NC(=O)Cn1cnc2c(cnn2-c2ccc(C)c(C)c2)c1=O | -1 | 0.46 | 3 | 7 | -26 | -0.098
